Reference: ChEMBL document CHEMBL3994637, “Broad spectrum anti-infective properties of benzisothiazolones and the parallels in their anti-bacterial and anti-fungal effects” (Bioorg Med Chem Lett, 2017)
≈ marks a conversion by molar mass, not a printed value.

These molecules were tested on Staphylococcus aureus (assay: Antibacterial activity against Staphylococcus aureus ATCC 25923 by broth microdilution method). Details: not given.
Type: functional
Molecule `COC(=O)[C@@H](NC(=O)[C@H](C(C)C)n1sc2ccccc2c1=O)C(C)C` has an IC50 of over 50 µg/mL and an MIC of over 50 µg/mL.
`CC(C)Cn1sc2ccccc2c1=O` was tested, and the IC50 was 10.6 µg/mL (≈ 51.1 µM) and the MIC was 15.4 µg/mL (≈ 74.3 µM).
`O=c1c2ccccc2sn1-c1ccccc1-n1sc2ccccc2c1=O` showed an IC50 of 10 µg/mL (≈ 26.6 µM) and an MIC of 18 µg/mL (≈ 47.8 µM).
`C[C@@H](c1ccccc1)n1sc2ccccc2c1=O` showed an IC50 of 6.8 µg/mL (≈ 26.6 µM) and an MIC of 10.2 µg/mL (≈ 39.9 µM).
In the case of `O=c1c2ccccc2sn1C1CCCCC1n1sc2ccccc2c1=O` (configuration not stated), the IC50 is reported as 3.2 µg/mL (≈ 8.37 µM) and the MIC is reported as 3.4 µg/mL (≈ 8.89 µM).

What follows are molecules tested on Staphylococcus aureus (assay: Antibacterial activity against methicillin-resistant Staphylococcus aureus ATCC 700699 by broth microdilution method). Details: Mu50.
Type: functional
`COC(=O)[C@@H](NC(=O)[C@H](C(C)C)n1sc2ccccc2c1=O)C(C)C` was tested, and the IC50 was over 50 µg/mL and the MIC was over 50 µg/mL.
`CC(C)Cn1sc2ccccc2c1=O` showed an IC50 of 4.7 µg/mL (≈ 22.7 µM) and an MIC of 5.2 µg/mL (≈ 25.1 µM).
`O=c1c2ccccc2sn1-c1ccccc1-n1sc2ccccc2c1=O` showed an IC50 of 4.7 µg/mL (≈ 12.5 µM) and an MIC of 10.2 µg/mL (≈ 27.1 µM).
`C[C@@H](c1ccccc1)n1sc2ccccc2c1=O` was tested, and the IC50 was 1 µg/mL (≈ 3.92 µM) and the MIC was 1.9 µg/mL (≈ 7.44 µM).
`O=c1c2ccccc2sn1C1CCCCC1n1sc2ccccc2c1=O` (configuration not stated) gave an IC50 of 1.4 µg/mL (≈ 3.66 µM) and an MIC of 2.3 µg/mL (≈ 6.01 µM).

Each molecule was assayed on Staphylococcus aureus (assay: Antibacterial activity against Staphylococcus aureus ATCC 29213 by broth microdilution method). Details: not given.
Type: functional
With `COC(=O)[C@@H](NC(=O)[C@H](C(C)C)n1sc2ccccc2c1=O)C(C)C` the IC50 was over 50 µg/mL and the MIC was over 50 µg/mL.
In the case of `CC(C)Cn1sc2ccccc2c1=O`, the IC50 is reported as 6.3 µg/mL (≈ 30.4 µM) and the MIC is reported as 9.8 µg/mL (≈ 47.3 µM).
Molecule `O=c1c2ccccc2sn1-c1ccccc1-n1sc2ccccc2c1=O` has an IC50 of 6.3 µg/mL (≈ 16.7 µM) and an MIC of 6.5 µg/mL (≈ 17.3 µM).
In the case of `C[C@@H](c1ccccc1)n1sc2ccccc2c1=O`, the IC50 is reported as 4.6 µg/mL (≈ 18 µM) and the MIC is reported as 8.5 µg/mL (≈ 33.3 µM).
Molecule `O=c1c2ccccc2sn1C1CCCCC1n1sc2ccccc2c1=O` (configuration not stated) has an IC50 of 2.5 µg/mL (≈ 6.54 µM) and an MIC of 3.7 µg/mL (≈ 9.67 µM).

These molecules were tested on Escherichia coli (assay: Antibacterial activity against Escherichia coli ATCC 9637 by broth microdilution method). Details: W.
Type: functional
Method in brief: (§1)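 Bacteria were tested by the NCCLS method in Mueller Hinton broth, with gentamicin and norfloxacin as reference drugs.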
`COC(=O)[C@@H](NC(=O)[C@H](C(C)C)n1sc2ccccc2c1=O)C(C)C` gave an IC50 of over 50 µg/mL and an MIC of over 50 µg/mL.
In the case of `CC(C)Cn1sc2ccccc2c1=O`, the IC50 is reported as over 50 µg/mL and the MIC is reported as over 50 µg/mL.
`O=c1c2ccccc2sn1-c1ccccc1-n1sc2ccccc2c1=O` gave an IC50 of over 50 µg/mL and an MIC of over 50 µg/mL.
`C[C@@H](c1ccccc1)n1sc2ccccc2c1=O` showed an IC50 of over 50 µg/mL and an MIC of over 50 µg/mL.
In the case of `O=c1c2ccccc2sn1C1CCCCC1n1sc2ccccc2c1=O` (configuration not stated), the IC50 is reported as over 50 µg/mL and the MIC is reported as over 50 µg/mL.

What follows are molecules tested on Pseudomonas aeruginosa (assay: Antibacterial activity against Pseudomonas aeruginosa ATCC BAA-427 by broth microdilution method). Details: not given.
Type: functional
Method in brief: as §1
Work on `COC(=O)[C@@H](NC(=O)[C@H](C(C)C)n1sc2ccccc2c1=O)C(C)C` yielded an IC50 of over 50 µg/mL and an MIC of over 50 µg/mL.
`CC(C)Cn1sc2ccccc2c1=O` gave an IC50 of over 50 µg/mL and an MIC of over 50 µg/mL.
For `O=c1c2ccccc2sn1-c1ccccc1-n1sc2ccccc2c1=O`, the IC50 was over 50 µg/mL and the MIC was over 50 µg/mL.
`C[C@@H](c1ccccc1)n1sc2ccccc2c1=O` gave an IC50 of over 50 µg/mL and an MIC of over 50 µg/mL.
With `O=c1c2ccccc2sn1C1CCCCC1n1sc2ccccc2c1=O` (configuration not stated) the IC50 was over 50 µg/mL and the MIC was over 50 µg/mL.

Each molecule was assayed on Klebsiella pneumoniae (assay: Antibacterial activity against Klebsiella pneumoniae ATCC 27736 by broth microdilution method). Details: not given.
Type: functional
Method in brief: as §1
Molecule `COC(=O)[C@@H](NC(=O)[C@H](C(C)C)n1sc2ccccc2c1=O)C(C)C` has an IC50 of over 50 µg/mL and an MIC of over 50 µg/mL.
`CC(C)Cn1sc2ccccc2c1=O` showed an IC50 of over 50 µg/mL and an MIC of over 50 µg/mL.
`O=c1c2ccccc2sn1-c1ccccc1-n1sc2ccccc2c1=O` gave an IC50 of over 50 µg/mL and an MIC of over 50 µg/mL.
`C[C@@H](c1ccccc1)n1sc2ccccc2c1=O` was tested, and the IC50 was over 50 µg/mL and the MIC was over 50 µg/mL.
`O=c1c2ccccc2sn1C1CCCCC1n1sc2ccccc2c1=O` (configuration not stated) gave an IC50 of over 50 µg/mL and an MIC of over 50 µg/mL.

What follows are molecules tested on Candida albicans (assay: Anti-fungal activity against Candida albicans after 48 hrs by broth microdilution method). Details: not given.
Type: functional
With `COC(=O)[C@@H](NC(=O)[C@H](C(C)C)n1sc2ccccc2c1=O)C(C)C` the IC50 was over 50 µg/mL and the MIC was over 50 µg/mL.
`CC(C)Cn1sc2ccccc2c1=O` showed an MIC of 0.6 µg/mL (≈ 2.89 µM).
`O=c1c2ccccc2sn1-c1ccccc1-n1sc2ccccc2c1=O` gave an IC50 of 14.2 µg/mL (≈ 37.7 µM) and an MIC of 25 µg/mL (≈ 66.4 µM).
`C[C@@H](c1ccccc1)n1sc2ccccc2c1=O` showed an IC50 of 0.5 µg/mL (≈ 1.96 µM) and an MIC of 1 µg/mL (≈ 3.92 µM).
In the case of `O=c1c2ccccc2sn1C1CCCCC1n1sc2ccccc2c1=O` (configuration not stated), the IC50 is reported as over 50 µg/mL and the MIC is reported as over 50 µg/mL.

These molecules were tested on Cryptococcus neoformans (assay: Anti-fungal activity against Cryptococcus neoformans after 48 hrs by broth microdilution method). Details: not given.
Type: functional
Molecule `COC(=O)[C@@H](NC(=O)[C@H](C(C)C)n1sc2ccccc2c1=O)C(C)C` has an IC50 of over 50 µg/mL and an MIC of over 50 µg/mL.
`CC(C)Cn1sc2ccccc2c1=O` showed an MIC of 0.4 µg/mL (≈ 1.93 µM).
Work on `O=c1c2ccccc2sn1-c1ccccc1-n1sc2ccccc2c1=O` yielded an IC50 of 13.7 µg/mL (≈ 36.4 µM) and an MIC of 14.4 µg/mL (≈ 38.3 µM).
`C[C@@H](c1ccccc1)n1sc2ccccc2c1=O` gave an IC50 of 1 µg/mL (≈ 3.92 µM) and an MIC of 2.9 µg/mL (≈ 11.4 µM).
In the case of `O=c1c2ccccc2sn1C1CCCCC1n1sc2ccccc2c1=O` (configuration not stated), the IC50 is reported as over 50 µg/mL and the MIC is reported as over 50 µg/mL.

The molecules below were run on Sporothrix schenckii (assay: Anti-fungal activity against Sporothrix schenckii after 48 hrs by broth microdilution method). Details: not given.
Type: functional
`COC(=O)[C@@H](NC(=O)[C@H](C(C)C)n1sc2ccccc2c1=O)C(C)C` gave an IC50 of over 50 µg/mL and an MIC of over 50 µg/mL.
With `CC(C)Cn1sc2ccccc2c1=O` the MIC was 1.4 µg/mL (≈ 6.75 µM).
Work on `O=c1c2ccccc2sn1-c1ccccc1-n1sc2ccccc2c1=O` yielded an IC50 of over 50 µg/mL and an MIC of over 50 µg/mL.
Molecule `C[C@@H](c1ccccc1)n1sc2ccccc2c1=O` has an IC50 of 0.4 µg/mL (≈ 1.57 µM) and an MIC of 1.6 µg/mL (≈ 6.27 µM).
For `O=c1c2ccccc2sn1C1CCCCC1n1sc2ccccc2c1=O` (configuration not stated), the IC50 was over 50 µg/mL and the MIC was over 50 µg/mL.

Each molecule was assayed on Trichophyton mentagrophytes (assay: Anti-fungal activity against Trichophyton mentagrophytes after 48 hrs by broth microdilution method). Details: not given.
Type: functional
In the case of `COC(=O)[C@@H](NC(=O)[C@H](C(C)C)n1sc2ccccc2c1=O)C(C)C`, the IC50 is reported as over 50 µg/mL and the MIC is reported as over 50 µg/mL.
With `CC(C)Cn1sc2ccccc2c1=O` the IC50 was over 50 µg/mL and the MIC was over 50 µg/mL.
`O=c1c2ccccc2sn1-c1ccccc1-n1sc2ccccc2c1=O` gave an IC50 of 12.5 µg/mL (≈ 33.2 µM) and an MIC of 13.6 µg/mL (≈ 36.1 µM).
For `C[C@@H](c1ccccc1)n1sc2ccccc2c1=O`, the IC50 was 0.7 µg/mL (≈ 2.74 µM) and the MIC was 0.4 µg/mL (≈ 1.57 µM).
For `O=c1c2ccccc2sn1C1CCCCC1n1sc2ccccc2c1=O` (configuration not stated), the IC50 was over 50 µg/mL and the MIC was over 50 µg/mL.

These molecules were tested on Aspergillus fumigatus (assay: Anti-fungal activity against Aspergillus fumigatus after 48 hrs by broth microdilution method). Details: not given.
Type: functional
`COC(=O)[C@@H](NC(=O)[C@H](C(C)C)n1sc2ccccc2c1=O)C(C)C` showed an IC50 of over 50 µg/mL and an MIC of over 50 µg/mL.
`CC(C)Cn1sc2ccccc2c1=O` was tested, and the IC50 was 1.3 µg/mL (≈ 6.27 µM) and the MIC was 2.6 µg/mL (≈ 12.5 µM).
`O=c1c2ccccc2sn1-c1ccccc1-n1sc2ccccc2c1=O` showed an IC50 of over 50 µg/mL and an MIC of over 50 µg/mL.
With `C[C@@H](c1ccccc1)n1sc2ccccc2c1=O` the IC50 was 0.4 µg/mL (≈ 1.57 µM) and the MIC was 6.5 µg/mL (≈ 25.5 µM).
`O=c1c2ccccc2sn1C1CCCCC1n1sc2ccccc2c1=O` (configuration not stated) gave an IC50 of over 50 µg/mL and an MIC of over 50 µg/mL.

What follows are molecules tested on Candida parapsilosis (assay: Anti-fungal activity against Candida parapsilosis ATCC 22019 after 48 hrs by broth microdilution method). Details: Lodderomyces parapsilosis, ATCC 22019, 48 h.
Type: functional
With `COC(=O)[C@@H](NC(=O)[C@H](C(C)C)n1sc2ccccc2c1=O)C(C)C` the IC50 was over 50 µg/mL and the MIC was over 50 µg/mL.
Work on `CC(C)Cn1sc2ccccc2c1=O` yielded an IC50 of 1 µg/mL (≈ 4.82 µM) and an MIC of 1.1 µg/mL (≈ 5.31 µM).
In the case of `O=c1c2ccccc2sn1-c1ccccc1-n1sc2ccccc2c1=O`, the IC50 is reported as 15.2 µg/mL (≈ 40.4 µM) and the MIC is reported as 17.1 µg/mL (≈ 45.4 µM).
Work on `C[C@@H](c1ccccc1)n1sc2ccccc2c1=O` yielded an IC50 of 0.7 µg/mL (≈ 2.74 µM) and an MIC of 2.1 µg/mL (≈ 8.22 µM).
For `O=c1c2ccccc2sn1C1CCCCC1n1sc2ccccc2c1=O` (configuration not stated), the IC50 was over 50 µg/mL and the MIC was over 50 µg/mL.

What follows are molecules tested on Plasmodium falciparum (assay: Antimalarial activity against chloroquine-sensitive Plasmodium falciparum 3D7 after 72 hrs by SYBR Green-1 staining based fluorescence assay). Details: 3D7, 72 h.
Type: functional
Molecule `COC(=O)[C@@H](NC(=O)[C@H](C(C)C)n1sc2ccccc2c1=O)C(C)C` has an IC50 of over 2000 nM.
Molecule `CC(C)Cn1sc2ccccc2c1=O` has an IC50 of over 2000 nM.
Work on `O=c1c2ccccc2sn1-c1ccccc1-n1sc2ccccc2c1=O` yielded an IC50 of over 2000 nM.
`C[C@@H](c1ccccc1)n1sc2ccccc2c1=O` showed an IC50 of over 2000 nM.
`O=c1c2ccccc2sn1C1CCCCC1n1sc2ccccc2c1=O` (configuration not stated) gave an IC50 of over 2000 nM.
